This excerpt belongs to a sample that is enriched for hits.
INS-1E ATP HTS: protection of INS-1E cells from cytokine death, primary screen, ATP luminescence, single point; INS-1E cytokine-induced death, 48 h; normalised: neutral wells 0, positive control 100; protection from cytokine-induced ATP loss, % at 10 µM; 20,000 compounds, 0.1% hits; AID 488910, 2010;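 active = mean replicate protection from cytokine-induced ATP loss at least 50% and at least 75% of replicates each reaching 50%; inconclusive = meets only one of the two criteria, mean or replicate share; inactive = fails both the mean and replicate share criteria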
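Material: INS-1E rat cells; Quantity: 8000 cells/well; Buffer or medium: phenol-red-free RPMI with 5% fetal bovine serum; Probe or stimulus: cytokine cocktail of IFN-γ, TNF-α and IL-1β; Compound dosing: single test concentration per compound, delivered by pin transfer; Incubation: 48 h co-treatment, 10 min post-lysis read; Signal: CellTiter-Glo luminescence.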
A1 apoptosis 2: A1 inhibitors via caspase activation, primary screen, cell-based, luminescence, HTS, two replicates; caspase activation, % (no concentration beside the values); MEF A1-2A-BIM cells, caspase-Glo luminescence, 3 h; percent of clofoctol response, DMSO zero; AID 2465, 2010; 24,000 tested, under 10 active; in the data active = caspase activation above about 5.9%; inconclusive = no clear call, values can overlap the other calls; inactive = below about 2.2%
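Evaluation: Caspase-3/7 activity from luminescence increase | Assay system: A1-2A-BIM mouse embryonic fibroblasts | Quantity: 2500 MEF cells/well | Medium: RPMI-1640 plus 10% FBS | Detection: Caspase-Glo 3/7 luminescence, 1 h at room temperature | Dosing: 50 nL compound per well, pinned | Timing: Cells settled overnight, compound exposure 3 h at 37 °C, 5% CO2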
T cruzi HTS: inhibitors of intracellular Trypanosoma cruzi, primary screen, cell-based, plate reader, single point, set 2; intracellular Trypanosoma cruzi in host cells; activity score (inhibition), % at 5.01 µM; 22,000 compounds, 4.9% hits; AID 651903, 2012; in the data active = activity score above about 55%; inconclusive = no clear call, values can overlap the other calls;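 also: parasites and compound incubated about four days before reading; 0% = median of neutral control wells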
Starred values were filed as active, the others as inactive; ? = inconclusive; · = no result shown.

SMILES	INS-1E ATP HTS	A1 apoptosis 2	T cruzi HTS
COc1ccc([Si](C)(C)[C@@H]2[C@@H](CCO)O[C@]3(C(=O)N(Cc4cccc(NC(=O)[C@H](C)O)c4)c4ccccc43)[C@H]2C)cc1	·	0	·
C[C@H]1CN([C@@H](C)CO)C(=O)Cc2cc(NC(=O)Nc3ccc(C(F)(F)F)cc3)ccc2O[C@H]1CN(C)S(=O)(=O)c1ccc(Cl)cc1	-23	2	52
O=C(CCCCC(=O)N/N=C/c1ccoc1)NO	3	1	9
C[C@@H]1CN([C@H](C)CO)C(=O)c2cc(NS(=O)(=O)c3ccccc3)ccc2O[C@@H]1CN(C)Cc1ccc(Cl)c(Cl)c1	-2	·	-8
C[C@H]1CN([C@@H](C)CO)C(=O)c2cc(NS(=O)(=O)c3cccs3)ccc2O[C@@H]1CN(C)Cc1ccc(Cl)c(Cl)c1	-9	·	57*
Cc1ccc(S(=O)(=O)Nc2cccc3c2O[C@@H](CN(C)S(=O)(=O)c2ccc(Cl)cc2)[C@@H](C)CN([C@H](C)CO)C3=O)cc1	-22	·	58*
C[C@@H]1CCCCO[C@@H](CN(C)Cc2ccc(C(F)(F)F)cc2)[C@@H](C)CN([C@H](C)CO)C(=O)c2cc(NC(=O)c3ccccc3)ccc2O1	-11	·	63*
CN(CCO)c1ccc(/C=N/NC(=O)c2ccccc2O)cc1	-32	-3	-3
C[C@@H]1CN([C@H](C)CO)C(=O)c2cccc(NC(=O)Nc3ccc4c(c3)OCO4)c2O[C@H]1CN(C)Cc1ccc(C(F)(F)F)cc1	-7	0	9
C[C@@H]1CCCCO[C@H](CN(C)Cc2ccc(C(F)(F)F)cc2)[C@@H](C)CN([C@H](C)CO)C(=O)c2cc(NC(=O)Nc3ccc(F)cc3)ccc2O1	7	·	71*
C[C@@H]1CN([C@@H](C)CO)C(=O)Cc2cc(NC(=O)Nc3ccccc3)ccc2O[C@H]1CN(C)Cc1ccc(Oc2ccccc2)cc1	·	1	·
C[C@H](CO)N1C[C@H](C)[C@H](CN(C)Cc2ccccc2)Oc2ccc(NC(=O)Nc3ccccc3)cc2CC1=O	3	2	-7
Cc1ccc(/C=N/NC(=O)c2ccc(C(=O)NO)cc2)o1	6	2	-3
COc1ccc(S(=O)(=O)Nc2ccc3c(c2)C(=O)N([C@@H](C)CO)C[C@H](C)[C@@H](CN(C)Cc2ccc(Cl)c(Cl)c2)OCCCC[C@@H](C)O3)cc1	·	0	·
C[C@H]1CN([C@@H](C)CO)C(=O)c2cccc(NC(=O)c3nc4ccccc4s3)c2O[C@H]1CN(C)Cc1ccc(Oc2ccccc2)cc1	-24	0	68*
C[C@H](CO)N1C[C@H](C)[C@H](CN(C)Cc2ccc(C(F)(F)F)cc2)Oc2c(NC(=O)C3CCCCC3)cccc2C1=O	-28	·	2
C[C@H]1CN([C@@H](C)CO)C(=O)Cc2cc(NC(=O)Nc3cccc4ccccc34)ccc2O[C@H]1CN(C)Cc1ccc(C(=O)Nc2ccccc2N)cc1	-9	0	74*
C[C@H]1CN([C@@H](C)CO)C(=O)Cc2cc(NS(=O)(=O)c3cccs3)ccc2O[C@H]1CN(C)Cc1ccc(C(=O)Nc2ccccc2N)cc1	23	1	68*
C[C@H](CO)N1C[C@H](C)[C@H](CN(C)Cc2ccc(Cl)c(Cl)c2)Oc2ccc(NS(=O)(=O)c3ccc(F)cc3)cc2CC1=O	0	·	57*
C[C@H](CO)N1C[C@H](C)[C@H](CN(C)Cc2ccc(C(=O)Nc3ccccc3N)cc2)Oc2ccc(N(C)C)cc2C1=O	40	0	39
Cc1cccc(CN(C)C[C@@H]2Oc3ncc(-c4ccccc4)cc3C(=O)N([C@H](C)CO)C[C@@H]2C)c1	·	0	29
Cc1ccc(S(=O)(=O)N(C)C[C@H]2OCCCC[C@@H](C)Oc3ccc(NS(=O)(=O)c4ccc(Cl)cc4)cc3C(=O)N([C@H](C)CO)C[C@@H]2C)cc1	-10	·	64*
O=C(NO)c1ccc(C(=O)N/N=C/c2cccnc2Cl)cc1	8	1	7
CNC[C@H]1OCCCC[C@@H](C)Oc2ccc(NC(=O)C3CCCCC3)cc2C(=O)N([C@@H](C)CO)C[C@H]1C	·	0	·
O=C(O)CCCCCCC(=O)N/N=C/c1ccc2ccccc2n1	-5	1	2
SMILES	INS-1E ATP HTS	A1 apoptosis 2	T cruzi HTS
Cc1ccc(S(=O)(=O)Nc2ccc3c(c2)CC(=O)N([C@@H](C)CO)C[C@H](C)[C@@H](CN(C)Cc2ccc(Cl)c(Cl)c2)O3)cc1	-54	-1	75*
COc1ccc(CN(C)C[C@@H]2Oc3ccc(NS(=O)(=O)c4ccc(Cl)cc4)cc3CC(=O)N([C@@H](C)CO)C[C@@H]2C)cc1	2	0	3
O=C(NO)c1cccc(C(=O)N/N=C/c2ccc(I)cc2)c1	-14	·	-7
C[C@@H]1CN([C@@H](C)CO)C(=O)Cc2cc(NC(=O)NC3CCCCC3)ccc2O[C@H]1CN(C)Cc1ccc(C(=O)Nc2ccccc2N)cc1	·	0	·
Cc1ccc(S(=O)(=O)N(C)C[C@@H]2Oc3c(NS(=O)(=O)c4ccc(Cl)cc4)cccc3C(=O)N([C@H](C)CO)C[C@H]2C)cc1	7	1	13
COc1cc(/C=N/NC(=O)CCCCCC(=O)Nc2ccccc2O)c(Br)cc1O	16	·	9
Cc1ccc(/C=N/NC(=O)CCCCC(=O)NO)o1	3	1	7

Screens (PubChem BioAssay)
